Assay results from different studies.
Target: Serine/threonine-protein kinase WNK1 (WNK1, Homo sapiens, UniProt Q9H4A3)

The remaining binding of `O=C(NCCCN1CCOCC1)c1ccc(Nc2nccc(-c3cc4ccccc4s3)n2)cc1` is reported as 98% (binding, competition with immobilised ligand; 1 µM).
With `CC1CCCN1c1nccc(-c2cnn3ncccc23)n1` (stereo not shown) the remaining binding was 98% (binding; 1 µM).
The remaining binding of `CC(C)CC(=O)N1CCc2nc(-c3ccc(Br)cc3)nc(N(C)Cc3ccccc3)c2C1` is reported as 100% (cell-free assay, competition with immobilised ligand; 0.1 µM).
The remaining binding of `Cc1cnc(Nc2ccc(C(=O)N3CCC(N4CCCC4)CC3)cc2)nc1-c1cc2ccccc2s1` is reported as 90% (binding, competition with immobilised ligand; 1 µM).
`NS(=O)(=O)c1cc(NC(=O)Cc2ccccc2)ccc1Oc1cccc(Cl)c1` has a remaining binding of 89% (cell-free assay, competition with immobilised ligand; 1 µM).
`Nc1ncc2c(n1)-c1c([nH]c3ccc(C#CC4CC4)cc13)CCCC2` gave a remaining binding of 97% (binding, competition with immobilised ligand; 1 µM).
The remaining binding of `NS(=O)(=O)c1cc(NC(=O)C2(c3ccccc3Cl)CC2)ccc1Oc1cccc(Cl)c1` is reported as 88% (cell-free assay, competition with immobilised ligand; 1 µM).
The remaining binding of `COc1cnc(Nc2cccc(S(N)(=O)=O)c2)nc1N1CCN(c2ccccc2)C(=O)C1` is reported as 0% (binding, competition with immobilised ligand; 1 µM).
For `COc1ccnn2ncc(-c3ccnc(N(C)C)n3)c12`, the remaining binding was 100% (binding; 1 µM).
For `O=C(O)[C@H]1[C@H](Cn2nnc3ccccc3c2=O)CC[C@@H]1C(=O)c1ccc(OCCC2CCOCC2)cc1`, the remaining binding was 100% (cell-free assay, competition with immobilised ligand; 1 µM).
`O=C(Nc1c[nH]nc1C(=O)NC1CCNCC1)c1cc(F)cc(F)c1` has a remaining binding of 100% (binding, competition with immobilised ligand; 1 µM).
The remaining binding of `Cc1cnn2ncc(-c3ccnc(N(C)C)n3)c2c1` is reported as 94% (binding; 1 µM).
With `O=C(c1ccc(Nc2nccc(-c3cc4ccccc4s3)n2)cc1)N1CCC(N2CCCC2)CC1` the remaining binding was 88% (binding, competition with immobilised ligand; 1 µM).
`CN(C)C(=O)Cn1cc(-c2nc([C@@](C)(c3ccc(-c4cnc(N)nc4)cc3)C3CC3)no2)cn1` has a remaining binding of 94% (cell-free assay, competition with immobilised ligand; 1 µM).
`COc1ncc2cc3ccccc3nc2c1C#N` has a remaining binding of 95% (cell-free assay, competition with immobilised ligand; 5 µM).
With `CN(CCCC(F)(F)F)c1nccc(-c2cnn3ncccc23)n1` the remaining binding was 100% (binding; 1 µM).
The remaining binding of `c1cncc(-c2cccc(Nc3nccc(NC4CCCCC4)n3)c2)c1` is reported as 87% (binding, competition with immobilised ligand; 10 µM).
With `CN(C)c1ncc(F)c(-c2cnn3ncccc23)n1` the remaining binding was 87% (binding; 1 µM).
`FC(F)(F)Oc1cccc(-c2cnc3ccc(-c4ccncc4)nn23)c1` has a remaining binding of 79% (binding, competition with immobilised ligand; 5 µM).
